Results collected from several papers.
Lines come from different studies, so protocols differ.
Organism: Plasmodium falciparum
Effect on: parasite growth
Method: SYBR Green

SMILES	test system	conditions	quantity	value
Cn1cc2c3c1C(=O)C(NCCc1ccc(O)cc1)=CC3=NCC2	DD2	blood stage	IC50	2380 nM
Cc1cc(Nc2ccc(S(F)(F)(F)(F)F)cc2)n2nc(C(C)(F)F)nc2n1		72 h	EC50	5.7 nM
COc1ccccc1C(=O)/C=C/c1cn(Cc2cn(-c3ccnc4cc(Cl)ccc34)nn2)c2ccccc12		drug-resistant strain, blood stage	IC50	3500 nM
COCC(=O)N1CCC[C@H](C(=O)NCc2nc(-c3ccc(C)cc3)cs2)C1	DD2	72 h, blood stage	EC50	15 nM
O=C(/C=C/c1cn(Cc2cn(-c3ccnc4cc(Cl)ccc34)nn2)c2ccccc12)c1ccccc1Cl	3D7	5 µM, blood stage	inhibition	42.4%
O=C1C(O)=C([C@H]2CC[C@H](c3ccc(Cl)cc3)CC2)C(=O)c2ccccc21		72 h	EC50	0.86 nM
COC(CNC1=CC2=NCCc3c[nH]c(c32)C1=O)c1c[nH]c2ccccc12 (stereo not shown)	W2	blood stage	IC50	1120 nM
O=C(/C=C/c1cn(Cc2cn(-c3ccnc4cc(Cl)ccc34)nn2)c2ccccc12)c1ccccc1[N+](=O)[O-]	3D7	5 µM, blood stage	inhibition	-5.03%
COCC(=O)N1CCCC(C(=O)NCc2nc(-c3ccccc3)cs2)C1 (racemic)	DD2	72 h, blood stage	EC50	140 to 190 nM
O=C(/C=C/c1cn(Cc2cn(-c3ccnc4cc(Cl)ccc34)nn2)c2ccccc12)c1ccccc1Br	3D7	10 µM, blood stage	inhibition	47.4%
O=C1c2[nH]cc3c2C(=NCC3)c2c(-c3ccc(O)cc3)c[nH]c21	DD2	blood stage	IC50	4770 nM
CCN(CC)CCCC(C)Nc1ccnc2cc(Cl)ccc12 (stereo not shown)	3D7	96 h, blood stage	IC50	4.8 nM
CCOC(=O)C1=C(C)NC2=C(C(=O)OC(c3ccc(OC)c(OC)c3)C2)C1c1ccccc1C (mixture of isomers)	3D7	blood stage	EC50	40 to 190 nM
O=C1C(NCCc2c[nH]c3ccccc23)=CC2=NCCc3c[nH]c1c32	W2	blood stage	IC50	716 nM
O=C(/C=C/c1cn(Cc2cn(-c3ccnc4cc(Cl)ccc34)nn2)c2ccccc12)c1cccc([N+](=O)[O-])c1	3D7	5 µM, blood stage	inhibition	4.82%
NC1=CC2=NCCc3c[nH]c(c32)C1=O	W2	blood stage	IC50	294 nM
O=C(/C=C/c1cn(Cc2cn(-c3ccnc4cc(Cl)ccc34)nn2)c2ccccc12)c1ccc(Br)cc1	3D7	5 µM, blood stage	inhibition	12.9%
COC1=CC2=[N+](C)CCc3c[nH]c(c32)C1=O	W2	blood stage	IC50	1520 nM
CCOCC(=O)N1CCC[C@H](C(=O)NCc2nc(-c3ccc(C#N)cc3)cs2)C1	DD2	72 h, blood stage	EC50	5.8 nM
